This note sets out measurements from ChEMBL document CHEMBL1124441, “Synthesis of congeners and prodrugs. 3. Water-soluble prodrugs of taxol with potent antitumor activity” (1989).

The subject of assay [1] is B16. The experiment in a line: Antitumor activity in B16 Melanoma system animals is indicated by survivors on day 4 intraperitoneally. The settings on record: Mus musculus, route intraperitoneal.
Assay [2] concerns B16. The experiment in a line: (§1) Difference in body weight in grams between test and control animals at a dose of 5 mg/kg intraperitoneally. It is filed as functional, Mus musculus. The settings on record: route intraperitoneal. A digest of the protocol:
(§2)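 B16 melanoma system: 10⁶ tumor cells inoculated ip on day 0. Drug given ip once daily for 9 days (Q01Dx09) starting day 1, dose as mg/kg body weight per injection. Read-out is the body-weight difference in grams, treated minus control animals. Early deaths, taken as toxicity, are scored on day 4.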

Assay [3] relates to B16. The experiment in a line: Percent of median lifetime of test animals divided by the median lifetime of control animals at a dose of 10 mg/kg intraperitoneally. It is filed as functional, Mus musculus. The settings on record: route intraperitoneal. An outline of the steps: (§3)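 B16 melanoma inoculated ip (10⁶ cells) on day 0. Daily ip treatment for 9 days (Q01Dx09) begins day 1, dosed per injection in mg/kg. %T/C is the median lifespan of treated animals divided by that of tumored untreated controls, ×100. Cures are animals alive on the last test day. Toxic deaths are assessed on day 4.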

Assay [4] relates to B16. Nature of the assay: (§4) Difference in body weight in grams between test and control animals at a dose of 2.5 mg/kg intraperitoneally. It counts as functional, Mus musculus. The settings on record: route intraperitoneal. An outline of the steps:
as §2

For assay [5], the system named is B16. Nature of the assay: Percent of median lifetime of test animals divided by the median lifetime of control animals at a dose of 1.25 mg/kg intraperitoneally. It is filed as functional, Mus musculus. The settings on record: route intraperitoneal. An outline of the steps:
as §3

In assay [6] the test system is B16. The experiment in a line: Antitumor activity in B16 Melanoma system animals is indicated by survivors on day 4 at a dose of 1.25 mg/kg intraperitoneally. The note with it: route intraperitoneal. It counts as functional, Mus musculus. A digest of the protocol: (§5)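 B16 melanoma, 10^6 cells inoculated ip on day 0. Ip treatment started day 1, schedule Q01Dx09 (one dose daily for 9 days). The score is live animals on day 4 over total animals; early deaths are taken as drug toxicity.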

The test system of assay [7] is B16. Nature of the assay: Difference in body weight in grams between test and control animals at a dose of 1.25 mg/kg intraperitoneally. The settings on record: route intraperitoneal. It is filed as functional, Mus musculus. An outline of the steps: as §2
Assay [8] has as its system B16. Nature of the assay: Antitumor activity in B16 Melanoma system animals is indicated by survivors on day 4 at a dose of 5 mg/kg intraperitoneally. The note with it: route intraperitoneal. It is filed as functional, Mus musculus. A digest of the protocol: as §5
The subject of assay [9] is B16. The experiment in a line: Antitumor activity in B16 Melanoma system animals is indicated by survivors on day 4 at a dose of 2.5 mg/kg intraperitoneally. It is filed as functional, Mus musculus. Further details: reference not given here. The settings on record: route intraperitoneal. A digest of the protocol: as §5
Assay [10] has as its system B16. Nature of the assay: (§6) Difference in body weight in grams between test and control animals at a dose of 20 mg/kg intraperitoneally. It counts as functional, Mus musculus. The settings on record: route intraperitoneal. A digest of the protocol: as §2
The subject of assay [11] is B16. The experiment in a line: Percent of median lifetime of test animals divided by the median lifetime of control animals at a dose of 20 mg/kg intraperitoneally. It is filed as functional, Mus musculus. The note with it: route intraperitoneal. An outline of the steps: as §3
In assay [12] the test system is B16. The experiment in a line: Percent of median lifetime of test animals divided by the median lifetime of control animals at a dose of 5 mg/kg intraperitoneally. It counts as functional, Mus musculus. The settings on record: route intraperitoneal. A digest of the protocol: as §3
The test system of assay [13] is B16. The experiment in a line: Antitumor activity in B16 Melanoma system animals is indicated by survivors on day 4 at a dose of 10 mg/kg intraperitoneally. The note with it: route intraperitoneal. Further details: reference not given here. It is filed as functional, Mus musculus. An outline of the steps:
as §5

Assay [14] concerns B16. Nature of the assay: Percent of median lifetime of test animals divided by the median lifetime of control animals at a dose of 2.5 mg/kg intraperitoneally. It is filed as functional, Mus musculus. The note with it: route intraperitoneal. A digest of the protocol:
as §3

The test system of assay [15] is B16. Nature of the assay: (§7) Difference in body weight in grams between test and control animals at a dose of 10 mg/kg intraperitoneally. It is filed as functional, Mus musculus. The settings on record: route intraperitoneal. An outline of the steps:
as §2

Assay [16] has as its system B16. Nature of the assay: (§8) Difference in body weight in grams between test and control animals at a dose of 40 mg/kg intraperitoneally. It is filed as functional, Mus musculus. The settings on record: route intraperitoneal. A digest of the protocol:
as §2

Assay [17] relates to B16. The experiment in a line: Antitumor activity in B16 Melanoma system animals is indicated by survivors on day 4 at a dose of 40 mg/kg intraperitoneally. It is filed as functional, Mus musculus. The settings on record: route intraperitoneal. An outline of the steps:
as §5

Assay [18] has as its system B16. Nature of the assay: Percent of median lifetime of test animals divided by the median lifetime of control animals at a dose of 40 mg/kg intraperitoneally; Toxic. It counts as functional, organism-based. Further details: dose 40 mg/kg. The note with it: Mus musculus. A digest of the protocol:
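B16 melanoma, 10^6 cells ip on day 0, ip treatment from day 1, Q01Dx09 (single dose daily for 9 days). %T/C is median lifetime of treated over untreated tumored controls, times 100. Early deaths are assessed on day 4 for toxicity. Cures are animals alive on the last test day.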

The subject of assay [19] is B16. The experiment in a line: Antitumor activity in B16 Melanoma system animals is indicated by survivors on day 4 at a dose of 20 mg/kg intraperitoneally. It is filed as functional, Mus musculus. The arrangement: reference not given here. The note with it: route intraperitoneal. An outline of the steps: as §5
Assay [20] concerns MX1. Described as §7. It counts as functional, Mus musculus. The settings on record: route intraperitoneal.
Assay [21] has as its system B16. The experiment in a line: Difference in body weight in grams between test and control animals at a dose of 1.2 mg/kg intraperitoneally. It counts as functional, Mus musculus. The note with it: route intraperitoneal. An outline of the steps:
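B16 melanoma, 10^6 cells ip on day 0, then ip dosing from day 1, once daily for 9 days (Q01Dx09). The value is the body-weight difference in grams, treated minus tumored control animals.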

Assay [22] concerns MX1. The description is as §8. It is filed as functional, Mus musculus. The note with it: route intraperitoneal.
Assay [23] deals with MX1. Described as §4. It is filed as functional, Mus musculus. The settings on record: route intraperitoneal.
The test system of assay [24] is MX1. The assay is described as §6. The note with it: route intraperitoneal. It counts as functional, Mus musculus.
Assay [25] deals with B16. Nature of the assay: Antitumor activity in B16 Melanoma system animals is indicated by survivors on day 4 at a dose of 1.2 mg/kg intraperitoneally. It counts as functional, Mus musculus. The settings on record: route intraperitoneal. An outline of the steps: as §5
Assay [26] relates to MX1. Described as §1. It is filed as functional, Mus musculus. The note with it: route intraperitoneal.

What is called T/C is the result in the treated group divided by that in the control group, in per cent.

As for `CC(=O)OC1C(=O)[C@]2(C)C(O)C[C@H]3OC[C@@]3(OC(C)=O)[C@H]2[C@H](OC(=O)c2ccccc2)[C@]2(O)CC(OC(=O)[C@@H]3OC(=O)N(C(=O)c4ccccc4)[C@H]3c3ccccc3)C(C)=C1C2(C)C` (some centres not stated), the Activity with B16 [1], in the assay on B16 [6], in the assay on B16 [9] and in the assay on B16 [13] was 10 throughout. The Weight difference was 0 g in the assay with B16 [2]; -0.3 g with B16 [4]; -0.2 g with B16 [7]; -0.2 g in the assay with B16 [10]; -0.1 g in the assay with B16 [15]. In addition, the T/C in the assay with B16 [3] is listed as 100%; with B16 [5], 94%; with B16 [11], 98%; in the assay with B16 [12], 95%; with B16 [14], 88%. The “Survivors on day 4” value in the assay with B16 [8] amounted to 10.
Regarding `CC(=O)OC1C(=O)[C@@]2(C)[C@H]([C@H](OC(=O)c3ccccc3)[C@]3(O)CC(OC(=O)C(O)C(NC(=O)c4ccccc4)c4ccccc4)C(C)=C1C3(C)C)[C@]1(OC(C)=O)CO[C@@H]1C[C@@H]2O` (some centres not stated), the Weight difference in the assay on B16 [2] was -0.2 g; in the assay with B16 [16] it was -1.2 g; with B16 [10], 0 g; in the assay with B16 [15], 0 g. For the same compound, the T/C in the assay on B16 [3] is 139%; in the assay with B16 [18] it was “Toxic”; with B16 [11], 96%; in the assay with B16 [12] it was 175%. For the same compound, the Activity in the assay with B16 [17], with B16 [19] and in the assay with B16 [13] was 10 each time. Besides, the “Survivors on day 4” value in the assay with B16 [8] came out at 10.
As for `CC(=O)OC1C(=O)[C@@]2(C)[C@H]([C@H](OC(=O)c3ccccc3)[C@]3(O)CC(OC(=O)C(OC(=O)CCCC(=O)NCCCN(C)C)C(NC(=O)c4ccccc4)c4ccccc4)C(C)=C1C3(C)C)[C@]1(OC(C)=O)CO[C@@H]1C[C@@H]2O.Cl` (some centres not stated), the Weight difference with MX1 [20] was -2.2 T-C; with B16 [21] it was -0.1 g; in the assay on B16 [2], 0.1 g; in the assay on MX1 [22], -5.9 T-C; in the assay with B16 [4] it was -0.1 g; in the assay with MX1 [23], -0.6 T-C. The Weight difference is on record as 0.3 T-C in the assay with MX1 [24], 0 g in the assay with B16 [10], 0.1 T-C in the assay on MX1 [26] and -0.1 g in the assay with B16 [15]. For the same compound, the T/C in the assay on B16 [3] worked out at 352%; in the assay with B16 [5], 123%; with B16 [11], 352%; in the assay on B16 [12], 188%; with B16 [14] it was 129%. Moreover, the “Survivors on day 4” value in the assay with B16 [8] is given as 10. The Activity with B16 [25], in the assay on B16 [9], with B16 [19] and with B16 [13] was 10 in each case.
